Results taken from ChEMBL document CHEMBL1126281, “Synthesis and dopaminergic activity of some 3-(1,2,3,6-tetrahydro-1-pyridylalkyl)indoles. A novel conformational model to explain structure-activity relationships” (J Med Chem, 1992).

Key:
D(2) dopamine receptor [1] = target: T1, D(2) dopamine receptor (Rattus norvegicus, UniProt P61169); assay: Evaluated for its ability to displace tritiated receptor ligand in rat striatal membranes 3[H]spiperone, a dopamine antagonist; assay type: functional, cell membranes, Striatum, Membrane
T1 sequence (P61169 whole entry): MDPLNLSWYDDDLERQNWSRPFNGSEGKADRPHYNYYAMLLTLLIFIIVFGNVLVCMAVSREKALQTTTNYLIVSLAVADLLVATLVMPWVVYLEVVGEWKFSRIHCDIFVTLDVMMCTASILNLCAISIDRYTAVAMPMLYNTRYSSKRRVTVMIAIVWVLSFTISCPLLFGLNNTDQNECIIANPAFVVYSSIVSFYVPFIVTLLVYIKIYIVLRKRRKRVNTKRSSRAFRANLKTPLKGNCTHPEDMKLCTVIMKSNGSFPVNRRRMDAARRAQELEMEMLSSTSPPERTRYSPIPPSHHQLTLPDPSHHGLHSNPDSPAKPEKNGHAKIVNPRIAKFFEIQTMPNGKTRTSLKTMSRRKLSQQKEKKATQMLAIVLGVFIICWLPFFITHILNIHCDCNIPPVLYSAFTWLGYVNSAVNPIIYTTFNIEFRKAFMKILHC

D(2) dopamine receptor [2] = target: T1, D(2) dopamine receptor; assay: Evaluated for its ability to displace tritiated receptor ligand in rat striatal membranes [3H]ADTN, a dopamine agonist; assay type: functional, cell membranes, Striatum, Membrane
Rattus norvegicus [3] = assay: Evaluated in vivo for its ability to induce contralateral rotational behavior in rats with unilateral, 6-hydroxy DA induced lesions of the substantia nigra at 3 mg/kg dosage orally; assay type: functional; conditions: route oral
Outline: (§1)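 Rats given a unilateral 6-hydroxydopamine injection into the substantia nigra (8 μg per rat) at least 1 month earlier. Drug was given orally or subcutaneously and contralateral turns were recorded. Totals are cumulative at 1 h or 2 h after dosing, reported as means ± SEM with n = 3-6 rats.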

D(2) dopamine receptor [4] = target: T1, D(2) dopamine receptor; assay: Compound was evaluated for its ability to displace tritiated receptor ligand in rat striatal membranes [3H]ADTN, a dopamine agonist; assay type: functional, cell membranes, Striatum, Membrane
Rattus norvegicus [5] = assay: Compound was evaluated for increase striatal acetyl choline (AcCh) concentration in intact rat administered subcutaneously.; assay type: functional; conditions: sc
Rattus norvegicus [6] = assay: Compound was evaluated for D2 dopaminergic activity measured as total contralateral turns expressed as mean after 1 hr at a dose of 0.1 mg/kg administered subcutaneously; assay type: functional; conditions: route subcutaneous; outline: as §1
Rattus norvegicus [7] = assay: Compound was evaluated for D2 dopaminergic activity measured as total contralateral turns expressed as mean after 1 hr at a dose of 0.3 mg/kg administered subcutaneously; assay type: functional; conditions: route subcutaneous; outline: as §1
Rattus norvegicus [8] = assay: Compound was evaluated for D2 dopaminergic activity measured as total contralateral turns expressed as mean after 1 hr at a dose of 0.3 mg/kg peroral administration.; assay type: functional; conditions: route oral; outline: as §1
Rattus norvegicus [9] = assay: Compound was evaluated for D2 dopaminergic activity measured as total contralateral turns expressed as mean after 1 hr at a dose of 1 mg/kg peroral administration; assay type: functional; conditions: route oral; outline: as §1
Rattus norvegicus [10] = assay: Compound was evaluated for D2 dopaminergic activity measured as total contralateral turns expressed as mean after 1 hr at a dose of 3 mg/kg peroral administration.; assay type: functional; conditions: route oral; outline: as §1
Rattus norvegicus [11] = assay: Compound was evaluated for D2 dopaminergic activity measured as total contralateral turns expressed as mean after 2 hr at a dose of 0.1 mg/kg administered subcutaneously; assay type: functional; conditions: route subcutaneous; outline: as §1
Rattus norvegicus [12] = assay: Compound was evaluated for D2 dopaminergic activity measured as total contralateral turns expressed as mean after 2 hr at a dose of 0.3 mg/kg administered subcutaneously; assay type: functional; conditions: route subcutaneous; outline: as §1
Rattus norvegicus [13] = assay: Compound was evaluated for D2 dopaminergic activity measured as total contralateral turns expressed as mean after 2 hr at a dose of 0.3 mg/kg peroral administration.; assay type: functional; conditions: route oral; outline: as §1
Rattus norvegicus [14] = assay: Compound was evaluated for D2 dopaminergic activity measured as total contralateral turns expressed as mean after 2 hr at a dose of 1 mg/kg peroral administration; assay type: functional; conditions: route oral; outline: as §1
Rattus norvegicus [15] = assay: Compound was evaluated for D2 dopaminergic activity measured as total contralateral turns expressed as mean after 2 hr at a dose of 3 mg/kg peroral administration.; assay type: functional; conditions: route oral; outline: as §1
Rattus norvegicus [16] = assay: Compound was evaluated for D2 dopaminergic activity measured as total contralateral turns after 1 hr at a dose of 0.03 mg/kg administered subcutaneously.; assay type: functional; conditions: route subcutaneous; outline: as §1
D(2) dopamine receptor [17] = target: T1, D(2) dopamine receptor; assay: Compound was evaluated for its ability to displace tritiated receptor ligand in rat striatal membranes 3[H]spiperone, a dopamine antagonist; assay type: functional, cell membranes, Striatum, Membrane
Outline: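 Rat striatal membranes (0.3–1.0 mg protein/mL) with 0.1 nmol/l [³H]spiperone in 50 mmol Tris/HCl, pH 7.7, plus 0.1% ascorbic acid. Incubated 15 min at 37 °C, stopped by rapid filtration and three ice-cold washes. Nonspecific binding was defined with 1 μmol/L (+)-butaclamol. Values are means ± SD of 2-4 independent determinations, with triplicates per concentration.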

Rattus norvegicus [18] = assay: compound was evaluated for increase striatal acetyl choline (AcCh) concentration in intact rat administered subcutaneously.; assay type: functional; conditions: sc
Rattus norvegicus [19] = assay: Compound was evaluated for D2 dopaminergic activity measured as total contralateral turns after 2 hr at a dose of 0.3 mg/kg peroral administration.; assay type: functional; conditions: route oral; outline: as §1
Rattus norvegicus [20] = assay: Compound was evaluated for D2 dopaminergic activity measured as total contralateral turns after 2 hr at a dose of 1 mg/kg peroral administration.; assay type: functional; conditions: route oral; outline: as §1
Rattus norvegicus [21] = assay: Compound was evaluated for D2 dopaminergic activity measured as total contralateral turns after 2 hr at a dose of 3 mg/kg peroral administration.; assay type: functional; conditions: route oral; outline: as §1
Rattus norvegicus [22] = assay: Compound was evaluated for D2 dopaminergic activity measured as total contralateral turns after 1 hr at a dose of 0.1 mg/kg administered subcutaneously.; assay type: functional; conditions: route subcutaneous; outline: as §1
Rattus norvegicus [23] = assay: Compound was evaluated for D2 dopaminergic activity measured as total contralateral turns after 1 hr at a dose of 0.1 mg/kg peroral administration.; assay type: functional; conditions: route oral; outline: as §1
Rattus norvegicus [24] = assay: Compound was evaluated for D2 dopaminergic activity measured as total contralateral turns after 1 hr at a dose of 0.3 mg/kg peroral administration.; assay type: functional; conditions: route oral; outline: as §1
Rattus norvegicus [25] = assay: Compound was evaluated for D2 dopaminergic activity measured as total contralateral turns after 1 hr at a dose of 1 mg/kg peroral administration.; assay type: functional; conditions: route oral; outline: as §1
Rattus norvegicus [26] = assay: Compound was evaluated for D2 dopaminergic activity measured as total contralateral turns after 1 hr at a dose of 3 mg/kg peroral administration.; assay type: functional; conditions: route oral; outline: as §1
Rattus norvegicus [27] = assay: Compound was evaluated for D2 dopaminergic activity measured as total contralateral turns after 2 hr at a dose of 0.03 mg/kg administered subcutaneously.; assay type: functional; conditions: route subcutaneous; outline: as §1
Rattus norvegicus [28] = assay: Compound was evaluated for D2 dopaminergic activity measured as total contralateral turns after 2 hr at a dose of 0.1 mg/kg administered subcutaneously.; assay type: functional; conditions: route subcutaneous; outline: as §1
Rattus norvegicus [29] = assay: Compound was evaluated for D2 dopaminergic activity measured as total contralateral turns after 2 hr at a dose of 0.1 mg/kg peroral administration.; assay type: functional; conditions: route oral; outline: as §1

| SMILES | IC50 (D(2) dopamine receptor [1]) [nM] | Ki (D(2) dopamine receptor [2]) [nM] | Turns/first hour (Rattus norvegicus [3]) | further results |
| --- | --- | --- | --- | --- |
| C1=C(c2ccccc2)CCN(CCc2c[nH]c3ccccc23)C1 | 100 | 81 | <50 |  |
| COc1ccc2[nH]cc(CCCCN3CC=C(c4ccccc4)CC3)c2c1 | 20 | 4.4 | 504 |  |
| Clc1ccc(C2=CCN(CCCCc3c[nH]c4ccccc34)CC2)cc1 | 100 | 46 | 100 |  |
| Oc1ccc2c(CCCCN3CC=C(c4ccccc4)CC3)c[nH]c2c1 | 8 | 2.5 | 786 |  |
| C1=CCN(CCCCc2c[nH]c3ccccc23)CC1 | > 1000 | > 1000 | <100 |  |
| C1=C(c2ccccc2)CCN(CCCCCCc2c[nH]c3ccccc23)C1 | 40 | 4.3 | <100 |  |
| COc1ccc2c(CCCCN3CC=C(c4ccccc4)CC3)c[nH]c2c1 | 9 | 1.8 | 792 |  |
| Cn1cc(CCCCN2CC=C(c3ccccc3)CC2)c2ccccc21 | 100 | 15 | 121 |  |
| Clc1ccccc1C1=CCN(CCCCc2c[nH]c3ccccc23)CC1 | 100 | 21 | <50 |  |
| C1=C(c2ccccc2)CCN(CCCc2c[nH]c3ccccc23)C1 | 50 | 12 | ~250 |  |
| Fc1ccccc1C1=CCN(CCCCc2c[nH]c3ccccc23)CC1 | 20 | 4 | 186 |  |
| Clc1ccc2[nH]cc(CCCCN3CC=C(c4ccccc4)CC3)c2c1 | 50 | 3.1 | <50 |  |
| Fc1ccc2[nH]cc(CCCCN3CC=C(c4ccccc4)CC3)c2c1 | 10 | 1.6 | 552 |  |
| Cc1[nH]c2ccccc2c1CCCCN1CC=C(c2ccccc2)CC1 | 50 | 5.4 | 318 |  |
| COc1ccc(C2=CCN(CCCCc3c[nH]c4ccccc34)CC2)cc1 | 700 | 41 | <50 |  |
| C1=C(c2ccccc2)CCN(CCCCCc2c[nH]c3ccccc23)C1 | 60 | 13 | <50 |  |
| C1=C(c2ccccc2)CCN(CCCCc2c[nH]c3ccccc23)C1 | 105 |  | 864 | Ki (D(2) dopamine receptor [4]): 6.39 nM; ED50 (Rattus norvegicus [5]): > 3 mg/kg; Turns (Rattus norvegicus [6]): 44; Turns (Rattus norvegicus [7]): 422; Turns (Rattus norvegicus [8]): 99; Turns (Rattus norvegicus [9]): 201; Turns (Rattus norvegicus [10]): 825; Turns (Rattus norvegicus [11]): 68; Turns (Rattus norvegicus [12]): 936; Turns (Rattus norvegicus [13]): 236; Turns (Rattus norvegicus [14]): 412; Turns (Rattus norvegicus [15]): 1731 |
| c1ccc(C2CCN(CCCCc3c[nH]c4ccccc34)CC2)cc1 | > 100 | > 100 | <50 |  |
| Fc1ccc(C2=CCN(CCCCc3c[nH]c4ccccc34)CC2)cc1 | 90 | 15 | <100 |  |
| CN1CCc2cccc3c2[C@H]1Cc1ccc(O)c(O)c1-3 [APOMORPHINE] |  |  |  | ED50 (Rattus norvegicus [5]): 0.28 mg/kg; Turns (Rattus norvegicus [16]): 1268 |
| Oc1ccc2[nH]cc(CCCCN3CC=C(c4ccccc4)CC3)c2c1 [ROXINDOLE] |  | 0.88 | 948 | IC50 (D(2) dopamine receptor [17]): 5.95 nM; ED50 (Rattus norvegicus [18]): > 30 mg/kg; Turns (Rattus norvegicus [19]): 534; Turns (Rattus norvegicus [20]): 1694; Turns (Rattus norvegicus [21]): 2010; Turns (Rattus norvegicus [22]): 1132; Turns (Rattus norvegicus [23]): 251; Turns (Rattus norvegicus [24]): 397; Turns (Rattus norvegicus [25]): 830; Turns (Rattus norvegicus [26]): 926; Turns (Rattus norvegicus [27]): 718; Turns (Rattus norvegicus [28]): 2246; Turns (Rattus norvegicus [29]): 287; Turns (Rattus norvegicus [16]): 399 |
